Experimental data collected from several papers.
Target: Testis-specific serine/threonine-protein kinase 1 (TSSK1B, Homo sapiens, UniProt Q9BXA7)
Residues used in one study (Q9BXA7 1-367): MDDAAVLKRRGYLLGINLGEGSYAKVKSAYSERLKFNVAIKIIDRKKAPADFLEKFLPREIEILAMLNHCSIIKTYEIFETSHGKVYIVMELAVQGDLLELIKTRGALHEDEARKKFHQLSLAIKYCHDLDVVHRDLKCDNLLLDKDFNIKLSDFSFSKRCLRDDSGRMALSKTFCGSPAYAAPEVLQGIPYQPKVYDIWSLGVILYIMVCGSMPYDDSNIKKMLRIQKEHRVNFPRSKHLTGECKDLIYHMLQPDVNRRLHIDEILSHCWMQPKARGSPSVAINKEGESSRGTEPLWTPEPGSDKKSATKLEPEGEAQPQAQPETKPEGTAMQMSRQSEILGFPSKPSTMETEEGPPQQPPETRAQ

Structure (SMILES)	observed	mode	method	concentration	endpoint	result
Cc1c(NC(=O)c2cc(C(N)=O)nc3cc(F)ccc23)c(C(F)(F)F)nn1Cc1ccc(C(C)(C)C)cc1	cell-free assay		competition with immobilised ligand	1 µM	remaining binding	100%
N#CCCc1ccc2c(c1)-c1[nH]c3ccc([N+](=O)[O-])cc3c1CC(=O)N2	cell-free assay			0.5 µM	remaining signal	59.2%
Nc1ncnc2occ(-c3ccc(NC(=O)Nc4cc(C(F)(F)F)ccc4F)cc3)c12	cell-free assay	inhibitor		20 µM	remaining signal	52%
CN1CC(Oc2cnc(C#N)cc2-c2ccn3nc(NC(=O)C4CC4)cc3c2)C1	enzyme activity	inhibitor		1 µM	inhibition	9%
COc1cc2ncnc(Nc3ccc(Oc4ccccc4)cc3C)c2cc1OC	enzyme activity	inhibitor		1 µM	inhibition	2%
O=S(=O)(NC1CCC(c2cc(F)ccc2F)(S(=O)(=O)c2ccc(Cl)cc2)CC1)C(F)(F)F (centres unmarked)	cell-free assay		competition with immobilised ligand	1 µM	remaining binding	100%
O=C1NC(=O)c2cc(Nc3ccc(F)cc3)c(Nc3ccc(F)cc3)cc21	cell-free assay			0.5 µM	remaining signal	90.2%
COc1cc(-c2cn(C3CCc4c(F)cccc4N(CC(F)(F)F)C3=O)nn2)ccc1-n1cnc(C)c1 (centres unmarked)	cell-free assay		competition with immobilised ligand	1 µM	remaining binding	100%
O=C(Nc1cnn(-c2csc(C(=O)NC3COC3)c2)c1)Nc1c(F)cccc1Cl	enzyme activity	inhibitor		5 µM	remaining activity	107%
CN(C)C1CCN(CC#Cc2nn(C3CCCC3)c3nc(NCc4ccccc4)ncc23)C1 (centres unmarked)	enzyme activity	inhibitor	FRET	0.1 µM	inhibition	4%
Cc1ccc(Nc2nccc(N(C)c3ccc4c(C)n(C)nc4c3)n2)cc1S(N)(=O)=O	enzyme activity	inhibitor		10 µM	inhibition	1%
CNC(=O)c1ccc(Nc2ncc(C(F)(F)F)c(NCc3nccnc3N(C)S(C)(=O)=O)n2)cc1	cell-free assay		competition with immobilised ligand	0.1 µM	remaining binding	64%
CC(C)(C)c1nc(-c2cccc(NS(=O)(=O)c3c(F)cccc3F)c2F)c(-c2ccnc(N)n2)s1	enzyme activity	inhibitor	radiometric	1 µM	remaining activity	84%
CCCOc1ccc(OC)c(F)c1C(=O)c1ccc(C(=O)N[C@@H]2CNC[C@H]2NC(=O)c2ccc3[nH]ncc3c2)cc1	enzyme activity	inhibitor		10 µM	remaining activity	70%
Cc1ccc(C(=O)Nc2ccc(CN3CCN(C)CC3)c(C(F)(F)F)c2)cc1C#Cc1cnc2cccnn12	enzyme activity	inhibitor		23.5 nM	remaining activity	83%
Cc1nc(N2CC[C@@H](O)C2)ncc1-c1cc(C(F)(F)F)cc2[nH]ncc12	binding		competition with immobilised ligand	1 µM	remaining binding	98%
Cc1sc(C(=O)NC2COC2)cc1-n1cc(NC(=O)Nc2c(F)cccc2Cl)cn1	enzyme activity	inhibitor		10 µM	remaining activity	103%
CNC(=O)c1cc(Oc2ccc(NC(=O)Nc3ccc(Cl)c(C(F)(F)F)c3)cc2)ccn1	enzyme activity	inhibitor		0.3 µM	inhibition	-6%
CCOCCn1cc(C(=O)Nc2ccc(-n3nc(-c4cccnc4)cc3C(F)(F)F)cn2)ccc1=O	cell-free assay		competition with immobilised ligand	1 µM	remaining binding	100%
CCN(CC)CCNC(=O)c1c(C)[nH]c(/C=C2\C(=O)Nc3ccc(F)cc32)c1C	enzyme activity	inhibitor		10 µM	inhibition	20%
COc1ccc2c(O[C@@H]3C[C@H]4C(=O)N[C@]5(C(=O)O)CC5/C=C\CCCCC[C@H](NC(=O)OC5CCCC5)C(=O)N4C3)cc(-c3csc(NC(=O)C(C)C)n3)nc2c1C (some centres unmarked)	cell-free assay		competition with immobilised ligand	1 µM	remaining binding	70%
CCOc1cc(-c2nncn2C)ccc1Nc1ncc2cc(C)nc(NCC(C)(C)C)c2n1	enzyme activity	inhibitor	FRET	1 µM	inhibition	< 15%
Cc1cnc(NC2CCOCC2)nc1-n1cnc(C(=O)NC(CN)c2cc(F)cc(Cl)c2)c1 (centres unmarked)	enzyme activity	inhibitor	radiometric	1 µM	remaining activity	55%
